Assay results of several laboratories.
Protocols differ between the studies behind these lines. pIC50: −log10 of the molar value.
Cell line: SK-OV-3

SMILES | effect on | technique | concentration | time | measurement | result
COc1ccc(C(=O)/C=C/c2cccc(Br)c2)cc1S(N)(=O)=O | cell growth or viability | SRB | – | 48 h | GI50 | 4.1 µM
COc1cc(Nc2nccc(-c3cnn4nc(OC)ccc34)n2)cc(C(F)(F)F)c1 | cell growth or viability | ATP luminescence | – | – | pIC50 | 6.80
COc1ccc(C(=O)/C=C/c2ccc(Cl)c(Cl)c2)cc1S(N)(=O)=O | cell growth or viability | SRB | – | 48 h | GI50 | 5.5 µM
O=C(c1cc(Cc2n[nH]c(=O)c3ccccc23)ccc1F)N1CCN(C(=O)C2CC2)CC1 | colony formation | – | – | – | pIC50 | 5.58
C[C@]12CC[C@@H]3c4ccc(O)cc4CC[C@H]3[C@@H]1CC[C@@H]2O | cell growth or viability | ATP luminescence | – | 72 h | EC90 | 56.8 µM
COc1ccc(C(=O)/C=C/c2ccccc2Br)cc1S(N)(=O)=O | cell growth or viability | SRB | 10 µM | – | inhibition | 30%
Cc1ccc(-c2ccc(O)cc2)c(C(=C2C=CC(=O)C=C2)c2ccc(O)cc2)c1C#Cc1ccc(O)cc1 | cell growth or viability | MTT | – | 48 h | pIC50 | 4.73
Cc1cc(C)n(C(=S)[S][Au][PH](CCCCCC[PH]([Au][S]C(=S)n2nc(C)cc2C)(c2ccccc2)c2ccccc2)(c2ccccc2)c2ccccc2)n1 | cell growth or viability | – | – | – | GI50 | 0.852 µM
COc1cc(CNC(=O)CCCC/C=C/C(C)C)ccc1OCc1cn(-c2ccc(C(F)(F)F)cc2)nn1 | cell growth or viability | SRB | – | – | pIC50 | 4.97
CC/C(=C(\c1ccccc1)c1ccc(OCCN(C)C)cc1)c1ccccc1 | cell growth or viability | ATP luminescence | – | 72 h | EC90 | 17.4 µM
COc1ccc(C(=O)/C=C/c2cccc3ccccc23)cc1S(N)(=O)=O | cell growth or viability | SRB | – | 48 h | GI50 | 3.7 µM
O=C1Nc2ccccc2C1=NNc1nnc2n1N=C(c1ccccc1)CS2 | cell growth or viability | SRB | 10 µM | – | inhibition | 11%
COc1cccc2c1C(=O)c1c(O)c3c(c(O)c1C2=O)C[C@@](O)(C(=O)CO)C[C@@H]3O[C@H]1C[C@H](N)[C@H](O)[C@H](C)O1 | cell growth or viability | SRB | – | – | pIC50 | 4.59
O=c1[nH]cc(F)c(=O)[nH]1 | cell growth or viability | MTT | – | 48 h | pIC50 | 4.43
COc1ccc(C(=O)/C=C/c2ccc3ccccc3c2)cc1S(N)(=O)=O | cell growth or viability | SRB | 10 µM | – | inhibition | 77%
COc1ccc(-c2ccc(-c3ccc(C(=N)N)nc3)s2)cc1 | cell growth or viability | SRB | – | – | GI50 | 1.7 µM
C#C[C@@]1(O)[C@@H](CO)O[C@@H](n2cc(Cl)c3c(N)ncnc32)[C@@H]1O | cell growth or viability | SRB | – | – | GI50 | 0.119 µM
